≈ marks a conversion by molar mass, not a printed value.
How the values were obtained:
Klebsiella pneumoniae [1] = assay: Antimicrobial activity against ESBL producing Klebsiella pneumoniae 230 isolate infected thigh infection model ICR mouse; assay type: functional, Thigh muscle
Outline: (§1)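 Female ICR mice (~25 g) were made neutropenic with cyclophosphamide ip (150 and 100 mg/kg, days −4 and −1) and renally impaired with uranyl nitrate 5 mg/kg ip (day −3). Each thigh got 0.1 ml of 10^5 CFU/ml (or 10^7 for high inoculum) im 2 h pre-therapy. Human-simulated regimens were given sc, three mice per group, for 24 h. Efficacy was the log10 CFU/thigh change versus 0-h controls.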

Klebsiella pneumoniae [2] = assay: Antimicrobial activity against ESBL producing Klebsiella pneumoniae 264 isolate; assay type: functional
Klebsiella pneumoniae [3] = assay: Antimicrobial activity against ESBL producing Klebsiella pneumoniae 259 isolate; assay type: functional
Klebsiella pneumoniae [4] = assay: Antimicrobial activity against ESBL producing Klebsiella pneumoniae 260 isolate; assay type: functional
Escherichia coli [5] = assay: Antimicrobial activity against ESBL producing Escherichia coli 322 isolate infected thigh infection model ICR mouse; assay type: functional, Thigh muscle; outline: as §1
Klebsiella pneumoniae [6] = assay: Antimicrobial activity against ESBL producing Klebsiella pneumoniae 101 isolate infected thigh infection model ICR mouse; assay type: functional, Thigh muscle; outline: as §1
Escherichia coli [7] = assay: Antimicrobial activity against ESBL producing Escherichia coli 312 isolate infected thigh infection model ICR mouse; assay type: functional, Thigh muscle; outline: as §1
Escherichia coli [8] = assay: Antimicrobial activity against ESBL producing Escherichia coli 130 isolate infected thigh infection model ICR mouse; assay type: functional, Thigh muscle; outline: as §1
Escherichia coli [9] = assay: Antimicrobial activity against ESBL producing Escherichia coli 312 isolate; assay type: functional
Escherichia coli [10] = assay: Antimicrobial activity against ESBL producing Escherichia coli 315 isolate infected thigh infection model ICR mouse; assay type: functional, Thigh muscle; outline: as §1
Klebsiella pneumoniae [11] = assay: Antimicrobial activity against ESBL producing Klebsiella pneumoniae 270 isolate infected thigh infection model ICR mouse; assay type: functional, Thigh muscle; outline: as §1
Klebsiella pneumoniae [12] = assay: Antimicrobial activity against ESBL producing Klebsiella pneumoniae 268 isolate; assay type: functional
Klebsiella pneumoniae [13] = assay: Antimicrobial activity against ESBL producing Klebsiella pneumoniae 261 isolate; assay type: functional
Escherichia coli [14] = assay: Antimicrobial activity against ESBL producing Escherichia coli 118 isolate; assay type: functional
Klebsiella pneumoniae [15] = assay: Antimicrobial activity against ESBL producing Klebsiella pneumoniae 60 isolate; assay type: functional
Klebsiella pneumoniae [16] = assay: Antimicrobial activity against ESBL producing Klebsiella pneumoniae 254 isolate; assay type: functional
Escherichia coli [17] = assay: Antimicrobial activity against ESBL producing Escherichia coli 285 isolate; assay type: functional
Klebsiella pneumoniae [18] = assay: Antimicrobial activity against ESBL producing Klebsiella pneumoniae 60 isolate infected thigh infection model ICR mouse; assay type: functional, Thigh muscle; outline: as §1
Klebsiella pneumoniae [19] = assay: Antimicrobial activity against ESBL producing Klebsiella pneumoniae 270 isolate; assay type: functional
Klebsiella pneumoniae [20] = assay: Antimicrobial activity against ESBL producing Klebsiella pneumoniae 254 isolate infected thigh infection model ICR mouse; assay type: functional, Thigh muscle; outline: as §1
Escherichia coli [21] = assay: Antimicrobial activity against ESBL producing Escherichia coli 133 isolate; assay type: functional
Escherichia coli [22] = assay: Antimicrobial activity against ESBL producing Escherichia coli 285 isolate infected thigh infection model ICR mouse; assay type: functional, Thigh muscle; outline: as §1
Klebsiella pneumoniae [23] = assay: Antimicrobial activity against ESBL producing Klebsiella pneumoniae 262 isolate; assay type: functional
Klebsiella pneumoniae [24] = assay: Antimicrobial activity against ESBL producing Klebsiella pneumoniae 261 isolate infected thigh infection model ICR mouse; assay type: functional, Thigh muscle; outline: as §1
Klebsiella pneumoniae [25] = assay: Antimicrobial activity against ESBL producing Klebsiella pneumoniae 258 isolate; assay type: functional
Escherichia coli [26] = assay: Antimicrobial activity against ESBL producing Escherichia coli 315 isolate; assay type: functional
Escherichia coli [27] = assay: Antimicrobial activity against ESBL producing Escherichia coli 311 isolate; assay type: functional
Klebsiella pneumoniae [28] = assay: Antimicrobial activity against ESBL producing Klebsiella pneumoniae 265 isolate infected thigh infection model ICR mouse; assay type: functional, Thigh muscle; outline: as §1
Klebsiella pneumoniae [29] = assay: Antimicrobial activity against ESBL producing Klebsiella pneumoniae 266 isolate; assay type: functional
Klebsiella pneumoniae [30] = assay: Antimicrobial activity against ESBL producing Klebsiella pneumoniae 263 isolate infected thigh infection model ICR mouse; assay type: functional, Thigh muscle; outline: as §1
Escherichia coli [31] = assay: Antimicrobial activity against ESBL producing Escherichia coli 321 isolate; assay type: functional
Klebsiella pneumoniae [32] = assay: Antimicrobial activity against ESBL producing Klebsiella pneumoniae 266 isolate infected thigh infection model ICR mouse; assay type: functional, Thigh muscle; outline: as §1
Escherichia coli [33] = assay: Antimicrobial activity against Escherichia coli ATCC 25922 isolate infected thigh infection model ICR mouse; assay type: functional, Thigh muscle; outline: as §1
Klebsiella pneumoniae [34] = assay: Antimicrobial activity against ESBL producing Klebsiella pneumoniae 225 isolate; assay type: functional
Escherichia coli [35] = assay: Antimicrobial activity against ESBL producing Escherichia coli 243 isolate; assay type: functional
Escherichia coli [36] = assay: Antimicrobial activity against ESBL producing Escherichia coli 320 isolate infected thigh infection model ICR mouse; assay type: functional, Thigh muscle; outline: as §1
Klebsiella pneumoniae [37] = assay: Antimicrobial activity against ESBL producing Klebsiella pneumoniae 256 isolate infected thigh infection model ICR mouse; assay type: functional, Thigh muscle; outline: as §1
Escherichia coli [38] = assay: Antimicrobial activity against ESBL producing Escherichia coli 318 isolate infected thigh infection model ICR mouse; assay type: functional, Thigh muscle; outline: as §1
Escherichia coli [39] = assay: Antimicrobial activity against ESBL producing Escherichia coli 322 isolate; assay type: functional
Klebsiella pneumoniae [40] = assay: Antimicrobial activity against ESBL producing Klebsiella pneumoniae 255 isolate infected thigh infection model ICR mouse; assay type: functional, Thigh muscle; outline: as §1
Klebsiella pneumoniae [41] = assay: Antimicrobial activity against ESBL producing Klebsiella pneumoniae 255 isolate; assay type: functional
Klebsiella pneumoniae [42] = assay: Antimicrobial activity against ESBL producing Klebsiella pneumoniae 262 isolate infected thigh infection model ICR mouse; assay type: functional, Thigh muscle; outline: as §1
Klebsiella pneumoniae [43] = assay: Antimicrobial activity against ESBL producing Klebsiella pneumoniae 263 isolate; assay type: functional
Klebsiella pneumoniae [44] = assay: Antimicrobial activity against ESBL producing Klebsiella pneumoniae 257 isolate; assay type: functional
Escherichia coli [45] = assay: Antimicrobial activity against ESBL producing Escherichia coli 320 isolate; assay type: functional
Klebsiella pneumoniae [46] = assay: Antimicrobial activity against ESBL producing Klebsiella pneumoniae 259 isolate infected thigh infection model ICR mouse; assay type: functional, Thigh muscle; outline: as §1
Escherichia coli [47] = assay: Antimicrobial activity against ESBL producing Escherichia coli 321 isolate infected thigh infection model ICR mouse; assay type: functional, Thigh muscle; outline: as §1
Klebsiella pneumoniae [48] = assay: Antimicrobial activity against ESBL producing Klebsiella pneumoniae 225 isolate infected thigh infection model ICR mouse; assay type: functional, Thigh muscle; outline: as §1
Escherichia coli [49] = assay: Antimicrobial activity against Escherichia coli ATCC 25922 isolate; assay type: functional
Escherichia coli [50] = assay: Antimicrobial activity against Escherichia coli 120 isolate infected thigh infection model ICR mouse; assay type: functional, Thigh muscle; outline: as §1
Klebsiella pneumoniae [51] = assay: Antimicrobial activity against ESBL producing Klebsiella pneumoniae 101 isolate; assay type: functional
Escherichia coli [52] = assay: Antimicrobial activity against ESBL producing Escherichia coli 310 isolate infected thigh infection model ICR mouse; assay type: functional, Thigh muscle; outline: as §1
Escherichia coli [53] = assay: Antimicrobial activity against Escherichia coli 120 isolate; assay type: functional
Klebsiella pneumoniae [54] = assay: Antimicrobial activity against ESBL producing Klebsiella pneumoniae 230 isolate; assay type: functional
Escherichia coli [55] = assay: Antimicrobial activity against ESBL producing Escherichia coli 243 isolate infected thigh infection model ICR mouse; assay type: functional, Thigh muscle; outline: as §1
Klebsiella pneumoniae [56] = assay: Antimicrobial activity against ESBL producing Klebsiella pneumoniae 264 isolate infected thigh infection model ICR mouse; assay type: functional, Thigh muscle; outline: as §1
Klebsiella pneumoniae [57] = assay: Antimicrobial activity against ESBL producing Klebsiella pneumoniae 265 isolate; assay type: functional
Klebsiella pneumoniae [58] = assay: Antimicrobial activity against ESBL producing Klebsiella pneumoniae 257 isolate infected thigh infection model ICR mouse; assay type: functional, Thigh muscle; outline: as §1
Klebsiella pneumoniae [59] = assay: Antimicrobial activity against ESBL producing Klebsiella pneumoniae 258 isolate infected thigh infection model ICR mouse; assay type: functional, Thigh muscle; outline: as §1
Klebsiella pneumoniae [60] = assay: Antimicrobial activity against ESBL producing Klebsiella pneumoniae 260 isolate infected thigh infection model ICR mouse; assay type: functional, Thigh muscle; outline: as §1
Escherichia coli [61] = assay: Antimicrobial activity against ESBL producing Escherichia coli 311 isolate infected thigh infection model ICR mouse; assay type: functional, Thigh muscle; outline: as §1
Klebsiella pneumoniae [62] = assay: Antimicrobial activity against ESBL producing Klebsiella pneumoniae 268 isolate infected thigh infection model ICR mouse; assay type: functional, Thigh muscle; outline: as §1
Escherichia coli [63] = assay: Antimicrobial activity against ESBL producing Escherichia coli 130 isolate; assay type: functional
Escherichia coli [64] = assay: Antimicrobial activity against ESBL producing Escherichia coli 310 isolate; assay type: functional
Escherichia coli [65] = assay: Antimicrobial activity against ESBL producing Escherichia coli 133 isolate infected thigh infection model ICR mouse; assay type: functional, Thigh muscle; outline: as §1
Klebsiella pneumoniae [66] = assay: Bacteriostasis activity against ESBL producing Klebsiella pneumoniae 262 isolate at 8 ug/ml; assay type: functional

## C[C@@H](O)[C@H]1C(=O)N2C(C(=O)O)=C(S[C@@H]3CN[C@H](C(=O)N(C)C)C3)[C@H](C)[C@H]12 [MEROPENEM]
Klebsiella pneumoniae [1]
  fT>MIC: 85%
Klebsiella pneumoniae [2]
  MIC: 0.5 µg/mL (≈ 1.3 µM)
Klebsiella pneumoniae [3]
  MIC: 2 µg/mL (≈ 5.22 µM)
Klebsiella pneumoniae [4]
  MIC: 0.5 µg/mL (≈ 1.3 µM)
Escherichia coli [5]
  fT>MIC: 93%
Klebsiella pneumoniae [6]
  fT>MIC: 85%
Escherichia coli [7]
  fT>MIC: 90%
Escherichia coli [8]
  fT>MIC: 85%
Escherichia coli [9]
  MIC: 0.047 µg/mL (≈ 0.123 µM)
Escherichia coli [10]
  fT>MIC: 85%
Klebsiella pneumoniae [11]
  fT>MIC: 80%
Klebsiella pneumoniae [12]
  MIC: 0.125 µg/mL (≈ 0.326 µM)
Klebsiella pneumoniae [13]
  MIC: 32 µg/mL (≈ 83.4 µM)
Escherichia coli [14]
  MIC: 0.047 µg/mL (≈ 0.123 µM)
Klebsiella pneumoniae [15]
  MIC: 0.064 µg/mL (≈ 0.167 µM)
Klebsiella pneumoniae [16]
  MIC: 2 µg/mL (≈ 5.22 µM)
Escherichia coli [17]
  MIC: 0.047 µg/mL (≈ 0.123 µM)
Klebsiella pneumoniae [18]
  fT>MIC: 88%
Klebsiella pneumoniae [19]
  MIC: 0.25 µg/mL (≈ 0.652 µM)
Klebsiella pneumoniae [20]
  fT>MIC: 58%
Escherichia coli [21]
  MIC: 0.094 µg/mL (≈ 0.245 µM)
Escherichia coli [22]
  fT>MIC: 90%
Klebsiella pneumoniae [23]
  MIC: 8 µg/mL (≈ 20.9 µM)
Klebsiella pneumoniae [24]
  fT>MIC: 5%
Klebsiella pneumoniae [25]
  MIC: 4 µg/mL (≈ 10.4 µM)
Escherichia coli [26]
  MIC: 0.094 µg/mL (≈ 0.245 µM)
Escherichia coli [27]
  MIC: 0.75 µg/mL (≈ 1.96 µM)
Klebsiella pneumoniae [28]
  fT>MIC: 85%
Klebsiella pneumoniae [29]
  MIC: 2 µg/mL (≈ 5.22 µM)
Klebsiella pneumoniae [30]
  fT>MIC: 58%
Escherichia coli [31]
  MIC: 0.032 µg/mL (≈ 0.0834 µM)
Klebsiella pneumoniae [32]
  fT>MIC: 58%
Escherichia coli [33]
  fT>MIC: 93%
Klebsiella pneumoniae [34]
  MIC: 0.047 µg/mL (≈ 0.123 µM)
Escherichia coli [35]
  MIC: 0.047 µg/mL (≈ 0.123 µM)
Escherichia coli [36]
  fT>MIC: 93%
Klebsiella pneumoniae [37]
  fT>MIC: 18%
Escherichia coli [38]
  fT>MIC: 90%
Escherichia coli [39]
  MIC: 0.032 µg/mL (≈ 0.0834 µM)
Klebsiella pneumoniae [40]
  fT>MIC: 65%
Klebsiella pneumoniae [41]
  MIC: 1 µg/mL (≈ 2.61 µM)
Klebsiella pneumoniae [42]
  fT>MIC: 30%
Klebsiella pneumoniae [43]
  MIC: 2 µg/mL (≈ 5.22 µM)
Klebsiella pneumoniae [44]
  MIC: 4 µg/mL (≈ 10.4 µM)
Escherichia coli [45]
  MIC: 0.03 µg/mL (≈ 0.0782 µM)
Klebsiella pneumoniae [46]
  fT>MIC: 58%
Escherichia coli [47]
  fT>MIC: 93%
Klebsiella pneumoniae [48]
  fT>MIC: 90%
Escherichia coli [49]
  MIC: 0.03 µg/mL (≈ 0.0782 µM)
Escherichia coli [50]
  fT>MIC: 93%
Klebsiella pneumoniae [51]
  MIC: 0.094 µg/mL (≈ 0.245 µM)
Escherichia coli [52]
  fT>MIC: 90%
Escherichia coli [53]
  MIC: 0.03 µg/mL (≈ 0.0782 µM)
Klebsiella pneumoniae [54]
  MIC: 0.094 µg/mL (≈ 0.245 µM)
Escherichia coli [55]
  fT>MIC: 90%
Klebsiella pneumoniae [56]
  fT>MIC: 75%
Klebsiella pneumoniae [57]
  MIC: 0.125 µg/mL (≈ 0.326 µM)
Klebsiella pneumoniae [58]
  fT>MIC: 45%
Klebsiella pneumoniae [59]
  fT>MIC: 45%
Klebsiella pneumoniae [60]
  fT>MIC: 75%
Escherichia coli [61]
  fT>MIC: 70%
Klebsiella pneumoniae [62]
  fT>MIC: 85%
Escherichia coli [63]
  MIC: 0.125 µg/mL (≈ 0.326 µM)
Escherichia coli [64]
  MIC: 0.047 µg/mL (≈ 0.123 µM)
Escherichia coli [65]
  fT>MIC: 85%
Klebsiella pneumoniae [66]
  MIC: 8 µg/mL (≈ 20.9 µM)
